Experimental data reported in ChEMBL document CHEMBL4814002, “Synthesis, biological evaluation, and docking studies of novel pyrrolo[2,3-b]pyridine derivatives as both ectonucleotide pyrophosphatase/phosphodiesterase inhibitors and antiproliferative agents” (Eur J Med Chem, 2021).

Key:
[1] = tested on: HT-29; experiment: Antiproliferative activity against human HT-29 cells assessed as reduction in cell growth incubated for 24 hrs by MTT assay; type: functional, cell-based; conditions: HT-29, 24 h
How it was run: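 HT-29 colon cancer cells seeded per well and incubated overnight, then exposed for 24 h to serial dilutions of compound (10 mM DMSO stock diluted in medium), with doxorubicin and DMSO controls. MTT (0.5 mg/mL) added for 2 h at 37 °C, formazan dissolved in DMSO, absorbance read at 570 nm. IC50 from triplicate assays, mean ± S.E.M.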

[2] = tested on: WI-38; experiment: Cytotoxicity against human WI-38 cells assessed as reduction in cell growth incubated for 24 hrs by MTT assay; type: cell-based; conditions: WI-38, 24 h
How it was run: (§1)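 MTT assay. Cells seeded at 4 × 10^4 per well and incubated overnight. Treated 24 h; DMSO served as negative control and doxorubicin as positive control. MTT dye 0.5 mg/mL added for 2 h at 37 °C, formazan dissolved in DMSO, absorbance read at 570 nm. Single-concentration screen at 10; dose-dependent dilutions gave IC50. WI-38 fibroblasts grown in DMEM with 10% FBS and 1% penicillin/streptomycin. Triplicate means ± S.E.M.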

[3] = tested on: MCF7; experiment: Antiproliferative activity against human MCF7 cells assessed as reduction in cell growth at 10 uM incubated for 24 hrs by MTT assay relative to control; type: functional; how it was run: as §1
[4] = tested on: HT-29; experiment: Antiproliferative activity against human HT-29 cells assessed as reduction in cell growth at 10 uM incubated for 24 hrs by MTT assay relative to control; type: functional; how it was run: as §1
[5] = target: T1, Ectonucleotide pyrophosphatase/phosphodiesterase family member 1 (Homo sapiens, UniProt P22413); experiment: Inhibition of human NPP1 transfected in COS7 cells using pNP-TMP as substrate incubated for 35 mins; type: cell-based
T1 sequence (P22413 whole entry): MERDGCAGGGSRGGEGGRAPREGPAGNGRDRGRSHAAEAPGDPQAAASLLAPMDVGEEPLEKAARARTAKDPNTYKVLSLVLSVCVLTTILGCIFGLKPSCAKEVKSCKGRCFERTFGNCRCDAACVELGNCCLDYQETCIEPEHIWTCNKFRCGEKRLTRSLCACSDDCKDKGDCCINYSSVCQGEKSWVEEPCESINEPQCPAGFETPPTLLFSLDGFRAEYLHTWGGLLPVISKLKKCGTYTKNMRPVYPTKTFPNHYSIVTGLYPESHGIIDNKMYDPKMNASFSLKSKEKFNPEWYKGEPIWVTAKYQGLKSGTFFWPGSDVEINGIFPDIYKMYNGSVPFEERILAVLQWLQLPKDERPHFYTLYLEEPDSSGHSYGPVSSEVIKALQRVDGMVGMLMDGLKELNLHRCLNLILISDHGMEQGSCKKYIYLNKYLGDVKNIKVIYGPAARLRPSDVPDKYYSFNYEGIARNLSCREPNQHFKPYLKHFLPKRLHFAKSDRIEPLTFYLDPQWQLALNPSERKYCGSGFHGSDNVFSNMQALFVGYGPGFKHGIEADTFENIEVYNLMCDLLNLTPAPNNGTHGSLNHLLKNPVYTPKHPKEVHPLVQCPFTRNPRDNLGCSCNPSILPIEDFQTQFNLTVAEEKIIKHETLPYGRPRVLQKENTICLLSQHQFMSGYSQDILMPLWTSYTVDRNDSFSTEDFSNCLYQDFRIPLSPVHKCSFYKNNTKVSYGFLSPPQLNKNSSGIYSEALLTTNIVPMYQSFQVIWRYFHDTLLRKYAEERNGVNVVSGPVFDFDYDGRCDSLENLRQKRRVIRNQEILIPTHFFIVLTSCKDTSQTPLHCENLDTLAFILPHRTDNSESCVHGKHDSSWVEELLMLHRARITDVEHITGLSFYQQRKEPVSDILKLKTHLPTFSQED

[6] = target: T2, Ectonucleotide pyrophosphatase/phosphodiesterase family member 3 (Homo sapiens, UniProt O14638); experiment: Inhibition of human NPP3 transfected in COS7 cells using pNP-TMP as substrate incubated for 35 mins; type: cell-based
T2 sequence (O14638 whole entry): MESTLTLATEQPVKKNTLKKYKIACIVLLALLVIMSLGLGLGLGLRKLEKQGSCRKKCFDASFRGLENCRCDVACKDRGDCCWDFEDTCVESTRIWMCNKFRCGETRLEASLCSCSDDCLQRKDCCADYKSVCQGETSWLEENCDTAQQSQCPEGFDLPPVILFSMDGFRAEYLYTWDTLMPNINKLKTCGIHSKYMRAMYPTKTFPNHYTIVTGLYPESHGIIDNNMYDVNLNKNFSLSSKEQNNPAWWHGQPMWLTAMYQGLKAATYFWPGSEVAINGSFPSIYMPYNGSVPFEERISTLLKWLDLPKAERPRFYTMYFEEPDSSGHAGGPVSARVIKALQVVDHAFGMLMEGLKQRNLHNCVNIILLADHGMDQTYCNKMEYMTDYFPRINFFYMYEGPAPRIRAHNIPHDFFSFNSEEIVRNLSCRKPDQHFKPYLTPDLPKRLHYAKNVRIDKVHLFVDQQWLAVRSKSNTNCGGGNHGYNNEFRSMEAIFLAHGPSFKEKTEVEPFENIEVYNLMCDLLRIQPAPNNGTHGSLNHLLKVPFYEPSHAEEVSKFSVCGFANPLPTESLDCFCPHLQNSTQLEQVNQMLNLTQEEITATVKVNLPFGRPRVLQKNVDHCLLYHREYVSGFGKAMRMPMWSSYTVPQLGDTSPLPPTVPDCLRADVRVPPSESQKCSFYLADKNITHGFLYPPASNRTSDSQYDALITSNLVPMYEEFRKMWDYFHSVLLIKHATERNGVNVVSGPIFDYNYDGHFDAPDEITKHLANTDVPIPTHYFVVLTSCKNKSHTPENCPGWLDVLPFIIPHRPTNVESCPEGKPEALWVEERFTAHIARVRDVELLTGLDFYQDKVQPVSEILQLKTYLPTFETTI

[7] = target: T3, Ectonucleotide pyrophosphatase/phosphodiesterase family member 3 (Homo sapiens) (UniProt O14638); experiment: Inhibition of human NPP3 transfected in COS7 cells at 100 uM using pNP-TMP as substrate incubated for 35 mins relative to control; type: cell-based
T3 sequence (whole entry): T2 sequence (O14638 whole entry)
How it was run: (§2)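 Human NPP1 or NPP3 expressed in COS-7 cells by plasmid/Lipofectamine transfection, harvested 48-72 h later. Membrane fractions prepared by sonication and 300 g centrifugation, stored with 7.5% glycerol; protein measured by Bradford. Assay buffer: 50 mM Tris-HCl, 5 mM MgCl2, 0.1 mM ZnCl2, pH 9.5. Triplicates ± S.E.M.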

[8] = target: T4, Ectonucleotide pyrophosphatase/phosphodiesterase family member 1 (Homo sapiens) (UniProt P22413); experiment: Inhibition of human NPP1 transfected in COS7 cells at 100 uM using pNP-TMP as substrate incubated for 35 mins relative to control; type: cell-based; how it was run: as §2
T4 sequence (whole entry): T1 sequence (P22413 whole entry)

[9] = target: T2, Ectonucleotide pyrophosphatase/phosphodiesterase family member 3; experiment: Inhibition of NPP3 (unknown origin) transfected in COS7 cells using pNP-TMP as substrate incubated for 35 mins by spectrophotometric method; type: cell-based; how it was run: as §2
[10] = tested on: MCF7; experiment: Antiproliferative activity against human MCF7 cells assessed as reduction in cell growth at 100 uM incubated for 24 hrs by MTT assay relative to control; type: functional

Row | SMILES | IC50 [1] [µM] | IC50 [2] [µM] | inhibition at 10 µM [3] [%] | inhibition at 10 µM [4] [%] | IC50 [5] [µM] | IC50 [6] [µM] | inhibition [7] [%] | inhibition [8] [%] | IC50 [9] [µM] | inhibition at 100 µM [10] [%]
1 | COc1cccc2c1C(=O)c1c(O)c3c(c(O)c1C2=O)C[C@@](O)(C(=O)CO)C[C@@H]3O[C@H]1C[C@H](N)[C@H](O)[C@H](C)O1 [DOXORUBICIN] | 1.4 | 1.96 | 96.8 | 94.3 |  |  |  |  |  | 
2 | O=C(NS(=O)(=O)c1ccc2ccccc2c1)n1ccc2c(Cl)ccnc21 |  |  | 28.6 | 58.2 | 3.29 | 1.31 |  |  |  | 
3 | O=C(NS(=O)(=O)c1ccccc1)n1ccc2c(Cl)ccnc21 |  |  | 3.32 | 47.6 | 1.08 | 26.1 |  |  |  | 
4 | O=C(NS(=O)(=O)c1ccc(Cl)cc1)n1ccc2cccnc21 |  |  | 33.5 | 54.4 | 10.4 | 0.88 |  |  |  | 
5 | O=C(NS(=O)(=O)c1ccccc1)n1ccc2cccnc21 |  |  | 18.9 | 23.6 | 4.5 |  | 37.5 |  |  | 
6 | O=C(NS(=O)(=O)c1ccc2ccccc2c1)n1ccc2cc(Br)cnc21 |  |  | 28.8 | 60.1 | 178 | 25.3 |  |  |  | 
7 | Cc1ccc(S(=O)(=O)NC(=O)n2ccc3cccnc32)cc1 |  |  | 20.3 | 33.4 |  | 3.72 |  | 47.9 |  | 
8 | Oc1ccc(-c2nn(-c3cccc(NC(=S)Nc4ccccc4)c3)cc2-c2ccncc2)cc1Cl |  |  |  |  |  |  |  |  | 0.21 | 35.6
